Reference: ChEMBL document CHEMBL3853270, “Influence of Birch Bark Triterpenes on Keratinocytes and Fibroblasts from Diabetic and Nondiabetic Donors” (2016)
The source made the active and inactive calls. The calls are words filed in the database; no cut-off is given here.

Columns and labels:
Type in all cases: functional
[1] = system: Fibroblast; assay: Effect on transcription factor related gene expression in diabetic adult human primary fibroblasts assessed as JUN mRNA levels at 1.96 uM after 6 hrs by qPCR analysis
[2] = system: Fibroblast; assay: Effect on pro-inflammatory related gene expression in diabetic adult human primary fibroblasts assessed as IL1R1 mRNA levels at 9.81 uM after 6 hrs by qPCR analysis
Summary of the method: (§1)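 Primary human dermal fibroblasts (young or adult nondiabetic, adult diabetic donor) were treated for 6 h against a 0.1% DMSO solvent control. RNA from 320 000 cells per sample was measured by Fluidigm Biomark high-throughput qPCR. Values are fold change relative to solvent control, from four independent experiments, with SD. One-way ANOVA with Bonferroni post-test was applied.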

[3] = system: Keratinocyte; assay: Effect on growth factor related gene expression in non-diabetic adult human primary keratinocytes assessed as GDF15 mRNA levels at 1.96 uM after 6 hrs by qPCR analysis
Summary of the method: (§2)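 Primary human keratinocytes (nondiabetic young or adult, diabetic adult donors) were exposed to compound for 6 h, with 0.1% DMSO as solvent control. Total RNA came from 400 000 cells per sample and was assayed on a Fluidigm Biomark high-throughput qPCR chip. Results are fold change vs solvent control, from 2−4 independent experiments on two donors per group, with SD. Groups were compared by one-way ANOVA with Bonferroni post-test.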

[4] = system: Keratinocyte; assay: Effect on actin cytoskeleton in human diabetic primary keratinocytes assessed as formation of cellular protrusions at 10 nM after 2 hrs by rhodamine phalloidin-staining based fluorescence microscopic analysis
Summary of the method: (§3)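 Subconfluent cells on glass coverslips, collagen type I coated for fibroblasts; keratinocytes starved 2 days before stimulation. Exposure 2 h, then rhodamine-phalloidin staining (1:25 in PBS) and fluorescence microscopy. Controls were DMSO as solvent and PDGF (fibroblasts) or CNF1 (keratinocytes). Where used, p38-MAPK inhibitor LN 950 (100 nM) was added 30 min beforehand.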

[5] = system: Fibroblast; assay: Effect on antioxidant related gene expression in diabetic adult human primary fibroblasts assessed as SOD2 mRNA levels at 9.81 uM after 6 hrs by qPCR analysis
[6] = system: Keratinocyte; assay: Effect on transcription factor related gene expression in diabetic adult human primary keratinocytes assessed as JUN mRNA levels at 1.96 uM after 6 hrs by qPCR analysis
[7] = system: Fibroblast; assay: Effect on chemokines related gene expression in diabetic adult human primary fibroblasts assessed as IL8 mRNA levels at 9.81 uM after 6 hrs by qPCR analysis
[8] = system: Keratinocyte; assay: Effect on AQP3 mRNA expression levels in diabetic adult human primary keratinocytes at 1.96 uM after 6 hrs by qPCR analysis
Summary of the method: (§4)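 Primary keratinocytes from nondiabetic young and adult and diabetic adult donors; 400 000 cells per sample, 6 h exposure at 1.96 or 9.81 μM. RNA extracted and read on a high-throughput qPCR chip. Results are fold change versus 0.1% DMSO solvent control from 5−7 independent experiments over two donors per group, SD, one-way ANOVA with Bonferroni post-test.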

[9] = system: Fibroblast; assay: Effect on pro-inflammatory related gene expression in non-diabetic young human primary fibroblasts assessed as IL6 mRNA levels at 9.81 uM after 6 hrs by qPCR analysis
[10] = Effect on wound healing activity in diabetic adult human primary keratinocytes assessed as upregulation of IL1RA protein levels at 1.96 uM after 24 hrs by bead-based suspension array analysis; conditions: Keratinocyte
[11] = Effect on wound healing activity in diabetic adult human primary keratinocytes assessed as upregulation of soluble E-selectin protein levels at 1.96 uM after 24 hrs by bead-based suspension array analysis; conditions: Keratinocyte
[12] = system: Keratinocyte; assay: Effect on chemokines related gene expression in non-diabetic adult human primary keratinocytes assessed as IL8 mRNA levels at 9.81 uM after 6 hrs by qPCR analysis
[13] = system: Fibroblast; assay: Effect on antioxidant related gene expression in non-diabetic young human primary fibroblasts assessed as SOD2 mRNA levels at 9.81 uM after 6 hrs by qPCR analysis
[14] = Effect on wound healing activity in diabetic adult human primary keratinocytes assessed as upregulation of MIF protein levels at 1.96 uM after 24 hrs by bead-based suspension array analysis; conditions: Keratinocyte
[15] = Effect on wound healing activity in non-diabetic adult human primary keratinocytes assessed as upregulation of IL8 protein levels at 1.96 uM after 24 hrs by bead-based suspension array analysis; conditions: Keratinocyte
[16] = Effect on wound healing activity in non-diabetic adult human primary keratinocytes assessed as upregulation of MIP1alpha protein levels at 1.96 uM after 24 hrs by bead-based suspension array analysis; conditions: Keratinocyte
[17] = system: Keratinocyte; assay: Effect on pro-inflammatory related gene expression in diabetic adult human primary keratinocytes assessed as IL1R1 mRNA levels at 9.81 uM after 6 hrs by qPCR analysis
[18] = system: Keratinocyte; assay: Effect on MMP1 mRNA expression levels in diabetic adult human primary keratinocytes at 1.96 uM after 6 hrs by qPCR analysis; summary of the method: as §4
[19] = system: Keratinocyte; assay: Effect on chemokines related gene expression in non-diabetic young human primary keratinocytes assessed as CXCL10 mRNA levels at 1.96 uM after 6 hrs by qPCR analysis; summary of the method: as §2
[20] = system: Fibroblast; assay: Effect on pro-inflammatory related gene expression in non-diabetic young human primary fibroblasts assessed as PTGS2 mRNA levels at 1.96 uM after 6 hrs by qPCR analysis
[21] = system: Keratinocyte; assay: Effect on MMP1 mRNA expression levels in non-diabetic adult human primary keratinocytes at 9.81 uM after 6 hrs by qPCR analysis; summary of the method: as §4
[22] = system: Keratinocyte; assay: Effect on chemokines related gene expression in non-diabetic adult human primary keratinocytes assessed as CXCL10 mRNA levels at 1.96 uM after 6 hrs by qPCR analysis
[23] = Effect on wound healing activity in diabetic adult human primary fibroblasts assessed as upregulation of RANTES protein levels at 1.96 uM after 24 hrs by bead-based suspension array analysis; conditions: Fibroblast
[24] = system: Fibroblast; assay: Effect on growth factors related gene expression in non-diabetic adult human primary fibroblasts assessed as FGF2 mRNA levels at 1.96 uM after 6 hrs by qPCR analysis; summary of the method: as §1
[25] = system: Keratinocyte; assay: Effect on pro-inflammatory related gene expression in non-diabetic adult human primary keratinocytes assessed as IL6 mRNA levels at 9.81 uM after 6 hrs by qPCR analysis
[26] = system: Fibroblast; assay: Effect on pro-inflammatory related gene expression in diabetic adult human primary fibroblasts assessed as IL1R1 mRNA levels at 1.96 uM after 6 hrs by qPCR analysis; summary of the method: as §1
[27] = system: Keratinocyte; assay: Effect on AQP3 mRNA expression levels in non-diabetic young human primary keratinocytes at 9.81 uM after 6 hrs by qPCR analysis; summary of the method: as §4
[28] = system: Fibroblast; assay: Effect on actin cytoskeleton in human non-diabetic primary fibroblasts assessed as formation of thin elongated cellular body at 10 nM after 2 hrs by rhodamine phalloidin-staining based fluorescence microscopic analysis; summary of the method: as §3
[29] = system: Fibroblast; assay: Effect on antiinflammatory related gene expression in non-diabetic adult human primary fibroblasts assessed as SOCS3 mRNA levels at 9.81 uM after 6 hrs by qPCR analysis
Summary of the method: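 Primary dermal fibroblasts from one nondiabetic young, one nondiabetic adult and one diabetic adult donor; 320 000 cells per sample, 6 h at 1.96 or 9.81 μM. RNA measured on a high-throughput qPCR chip. Fold change versus 0.1% DMSO control, four independent experiments, SD, one-way ANOVA with Bonferroni post-test.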

C=C(C)[C@@H]1CC[C@]2(CO)CC[C@]3(C)[C@H](CC[C@@H]4[C@@]5(C)CC[C@H](O)C(C)(C)[C@@H]5CC[C@]43C)[C@@H]12 [BETULIN]
fold change (FC) [1]: 1.3
fold change (FC) [2]: 1.9
fold change (FC) [3]: 1
Activity [4]: Active
fold change (FC) [5]: 1.1
fold change (FC) [6]: 1.2
fold change (FC) [7]: 3.7
fold change (FC) [8]: 0.8
fold change (FC) [9]: 55
Activity [10]: Active
Activity [11]: Active
fold change (FC) [12]: 69.9
fold change (FC) [13]: 2.2
Activity [14]: Active
Activity [15]: Active
Activity [16]: Active
fold change (FC) [17]: 0.9
fold change (FC) [18]: 1.2
fold change (FC) [19]: 1.9
fold change (FC) [20]: 10.9
fold change (FC) [21]: 1
fold change (FC) [22]: 2.9
Activity [23]: Active
fold change (FC) [24]: 2.9
fold change (FC) [25]: 24.1
fold change (FC) [26]: 1.7
fold change (FC) [27]: 1.1
Activity [28]: Active
fold change (FC) [29]: 24.6
